In the library only some 3.6% were active in any assay of this set; here they are far more common.
RAM network inh: blocks the yeast RAM network. S. cerevisiae dse1pr::URA3 reporter, 5-FOA growth OD615, 2 d; analog-sensitive cbk1-as2 kinase mutant strain. inhibition, % at 50 µM. hit rate 1.8% among 190,000;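 active = inhibition above a set limit, 3 SD over mean compound inhibition, cut at about 8.4% in these data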;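 also: 0% = DMSO-only wells with no growth and 100% = 10 µM 1-NA-PP1 full growth; inhibition rescues growth on 5-FOA so higher OD means more RAM inhibition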
Yeast growth inh: chemicals that inhibit yeast BB579 growth in restrictive medium (lifespan-shortening candidates). S. cerevisiae BB579 growth, OD615, 48 h. inhibition, % at 10 µM. hit rate 0.51% among 140,000;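 active = inhibition above a set limit, 3 SD over the mean compound inhibition, cut at about 44% in these data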
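Detection: OD615 turbidity measurement; Material: Saccharomyces cerevisiae DeaD strain BB579, replicative lifespan model yeast; Timing: 48 h exposure, 30 °C; Doses: single 10 µM dose; Medium: CSMM-D restrictive synthetic medium containing dextrose (glucose); Controls: amphotericin B at 10 µg/mL as positive control.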
Measles CPE: protection of cells from measles virus; Measles virus-infected cells, CPE protection, absorbance; protection (pct of control), % at 4 µM; hit rate 1.5% among 140,000; AID 841; in the data active = protection mostly above about 24%, no sharp cut-off; inactive = mostly below about 26%
Yeast lifespan up: extends the lifespan of yeast; hit rate 0.68% among 130,000; S. cerevisiae growth with nicotinamide, OD615; deaD strain in restrictive glucose medium; AID 775; inhibition of the nicotinamide effect, % at 10 µM;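 active = inhibition above a set limit, placed 3 SD over the median of all compounds, cut at about 26% in these data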;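 also: 0% = nicotinamide-treated wells and 100% = cells grown without nicotinamide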
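Assay system: engineered S. cerevisiae DeaD replicative-lifespan strain, galactose-grown log-phase cells; Buffer or medium: CSMM-D glucose medium, restrictive; Probe or stimulus: nicotinamide 1.5 mM; Compound: single dose 10 µM compound, 0.25% DMSO; Schedule: 4 h preincubation then 48 h treatment at 30 °C; Technique: OD615 measurement.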
Phagocytosis inh: inhibitors of macrophage phagocytosis; J774A.1 macrophage IgG-bead phagocytosis, imaging; inhibition, % at 5 µM; hit rate 0.07% among 110,000; AID 1029;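 active = inhibition above the mean of the plate negative controls plus 5 SD, cut at about 13% in these data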;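 also: phagocytic index as fraction of beads internalized from green versus red external bead signal; plate controls were DMSO negative control for no effect and cytochalasin-D positive control for full effect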
RAM 5-FOA: RAM network inhibition, efflux-deficient strain; shares compounds with RAM network inh; S. cerevisiae efflux-deficient reporter strain, 5-FOA growth OD615, 2 days; max inhibition, %; 1,200 tested, under 10 active; AID 1305; call rule not given here;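 also: plate controls were vehicle for no effect and reference inhibitor for full effect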
Active calls of the source: *; nt = no result given.

SMILES	RAM network inh	Yeast growth inh	Measles CPE	Yeast lifespan up	Phagocytosis inh	RAM 5-FOA
CNS(=O)(=O)c1cccc(C(=O)OCc2csc(-c3ccccc3)n2)c1	16*	0	6	4	-1	1
CN(Cc1ccccc1)C(=O)c1[nH]cnc1C(=O)N[C@@H](Cc1ccccc1)C(=O)OCc1ccccc1	12*	nt	nt	nt	nt	3
COc1cccc(NC(=S)N(Cc2ccc(Cl)cc2)Cc2ccc(C(=O)O)cc2)c1	14*	nt	nt	nt	nt	2
Cn1c(CNC(=O)OC(C)(C)C)n[nH]c1=S	1	nt	nt	nt	nt	nt
COC(=O)C(Sc1nc(C)cc(C)c1C#N)c1ccccc1 (stereo not given)	12*	-54	29	-4	nt	1
NC(=O)c1ccc(NC(=O)COC(=O)CC(NC(=O)c2ccccc2Cl)c2ccccc2)cc1 (stereo not given)	1	-13	5	1	nt	nt
Cc1c(-c2cccc(NC(=O)c3cccs3)c2)nc2ncccn12	1	-16	5	-3	nt	nt
Cn1c(N=Nc2ccc(N3CCOCC3)cc2)[n+](C)c2ccccc21	13*	nt	nt	nt	nt	16
CCCOc1ccc(-c2nc(OCC)c3ccccc3n2)cc1	13*	-54	8	-9	0	3
CC1=NN(c2nc(-c3ccc(C)cc3)cs2)C(=O)C1N=Nc1ccc(C(N)=O)cc1 (stereo not given)	12*	nt	nt	nt	nt	7
CCCCOc1cccc(C(=O)NC(=S)Nc2cccc(C(F)(F)F)c2)c1	13*	-50	12	4	-6	3
Cc1ccc(C)c(C(=O)COC(=O)c2cc([N+](=O)[O-])ccc2NCCO)c1	13*	-27	7	-8	-14	1
Cn1cccc1C(=O)OCc1cc(Cl)cc2c1OCOC2	12*	-47	19	-7	0	4
O=c1[nH]c(SCc2n[nH]c(=S)n2-c2ccccc2)nc2sc3c(c12)CCC3	2	-33	9	-1	nt	nt
Cc1cc(Cl)ccc1OCC(=O)N/N=C1\CCCc2ccccc21	15*	-1	3	-12	nt	3
Cc1ccc(CNC(=O)CNC(=S)N(Cc2ccccc2)Cc2ccccc2F)cc1	12*	nt	nt	nt	nt	4
CCCCOC(=O)c1ccc(NC(=S)NC(=O)c2c(Cl)cnn2C)cc1	16*	-44	3	-9	nt	1
O=C(Nc1cccc(C(F)(F)F)c1)C1CCCCC1	22*	-37	12	-10	0	0
CCN1C(=O)/C(=C2\C=Cc3ccccc3N2CC)SC1=S	2	-29	9	-4	nt	nt
CCC(Sc1nccn1C)C(=O)Nc1ccc(Cl)cn1 (stereo not given)	1	nt	nt	nt	nt	nt
CCOC(=O)c1c(NC(=O)CN2CCCc3ccccc32)sc(C)c1C	14*	-30	8	-2	-3	3
Cc1ccc(NC(=O)C2CCCN2C(=O)NC2CCCCC2)cc1 (stereo not given)	2	nt	nt	nt	nt	nt
Cc1ccc(OCCn2cc(/C=C(\C#N)C(=O)NCC3CCCO3)c3ccccc32)cc1C (stereo not given)	12*	-21	26	-1	-5	6
CC(=O)Oc1c(C)cc(Cl)cc1C(=O)Nc1ccc([N+](=O)[O-])cc1Cl	5	-10	2	4	-7	nt
COCCOc1cc(NC(=O)c2cccc(OC)c2)c(Cl)cc1Cl	1	nt	nt	nt	nt	nt
SMILES	RAM network inh	Yeast growth inh	Measles CPE	Yeast lifespan up	Phagocytosis inh	RAM 5-FOA
CCCCNC(=O)CNC(=S)N(CCCN1CCOCC1)Cc1cccs1	1	-14	6	-2	-13	nt
c1ccc(-c2ccc(C3=Nn4c(nnc4-c4cc(-c5ccccc5)n[nH]4)SC3)cc2)cc1	4	-77	10	-14	0	nt
COc1ccc2[nH]c(=O)c(NC(N)=S)nc2c1	3	-22	7	-29	nt	nt
COCCn1ccc(O)c(Cc2ccc(Cl)cc2)c1=O	0	-50	13	-2	-1	nt
Cc1ccc(CSCC(=O)NN=C2CCN(C)CC2)cc1	2	-6	4	0	-5	nt
COC(=O)CSc1nc(C)cc(C)c1C#N	1	nt	nt	nt	nt	nt
Cc1cc(C(=O)COc2ccccc2C(N)=O)c(C)n1C	2	nt	nt	nt	nt	nt
Cn1c(N2CCOCC2)c(/C=N/OC(=O)c2cccnc2Cl)c2ccccc21	0	nt	nt	nt	nt	nt
CCc1cc2ccccc2nc1Cl	3	nt	nt	nt	nt	nt
CCOC(=O)c1ccc(NC(=O)Nc2cc(C)cc(C)n2)cc1	5	nt	nt	nt	nt	nt
COc1ccc(-c2cc(C(F)(F)F)n3ncc(C(=O)Nc4c(C)n(C)n(-c5ccccc5)c4=O)c3n2)cc1	2	nt	nt	nt	nt	nt
COC(=O)c1c(CSc2ccc(C)c(C)c2)noc1C(=O)NCc1ccc(OC)cc1	12*	-37	23	1	1	2
CCOC(=O)c1c(C)[nH]c(C(=O)CC(=O)OC)c1C	-1	nt	nt	nt	nt	nt
Cc1ccc(C(=O)CC(=O)c2ccc(C(C)(C)C)cc2)cc1	20*	nt	nt	nt	nt	8
COc1cccc(CNC(=O)CNC(=S)N(Cc2ccccc2)Cc2ccccc2F)c1	12*	nt	nt	nt	nt	2
CCOC(=O)C1=C(O)/C(=C\c2ccc(CNC(=O)C(=O)Nc3ccc(C)c(C)c3)o2)N=C1C	2	-17	1	-5	-1	nt
O=C(COc1ccc2c(c1)C(=O)CC1(CCCCC1)O2)NCc1ccccc1	12*	-10	6	-1	2	2
Cc1ccc(C(=O)Nc2cc(Cl)ccc2OC(=O)c2ccc(C)cc2)cc1	3	18	8	-1	nt	nt
O=C(CSc1nc2cc(Cl)ccc2s1)N1CCCc2ccccc21	11*	-42	10	-15	0	2
CCOc1ccccc1NC(=O)c1ccccc1-c1nc(-c2ccccc2)no1	12*	-56	18	-6	2	6
O=C(COC(=O)C(c1ccccc1)c1ccccc1)NCc1ccco1	0	nt	nt	nt	nt	nt
Cc1cc(C(=O)COc2ncnc3sccc23)c(C)n1C1CC1	0	6	26	55	-2	nt
CCCN(CCC)CCCNC(=S)Nc1ccc2nc3n(c(=O)c2c1)CCCCC3	0	-27	9	1	-6	nt
N#C/C(=C\Nc1ccccc1SC(F)(F)F)c1nc(-c2ccccc2)cs1	12*	-40	5	4	-10	3
CCOC(=O)c1c(C)[nH]c(N=Nc2cccc(C)c2)c1C	12*	-56	3	-12	2	3
Cc1cccc(OCc2nnc(SCC(=O)c3ccccc3)o2)c1	12*	-41	23	-8	-2	2
Cc1ccc(/C=C/C(=O)Nc2ccc(Oc3ccccc3)cc2)o1	13*	-22	2	-1	nt	4
